Measurements: ChEMBL document CHEMBL3608286, “Azaphilone and Diphenyl Ether Derivatives from a Gorgonian-Derived Strain of the Fungus Penicillium pinophilum” (J Nat Prod, 2015)
≈ marks a conversion by molar mass, not a printed value.

Tests used:
Amphibalanus amphitrite [1] = experiment: Selectivity index, ratio of CC50 for Balanus amphitrite Darwin cyprids to EC50 for antifouling activity against larval settlements of Balanus amphitrite Darwin cyprids
Outline: (§1)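 Barnacle cyprid larvae tested for inhibition of settlement, following a procedure from earlier literature. SeaNine 211 served as the positive control. EC50 was taken for settlement inhibition and LC50 for larval toxicity, with LC50/EC50 as the ratio.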

Amphibalanus amphitrite [2] = experiment: Antifouling activity against larval settlements of Balanus amphitrite Darwin cyprids; assay type: functional, organism-based; outline: as §1
RD = experiment: Cytotoxicity against human RD cells by neutral red method; assay type: functional, cell-based
Outline: (§2)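 Human cancer cell lines (HeLa, Hep-2, RD) assayed by Neutral Red uptake, giving IC50. Adriamycin was the positive control.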

[3] = Cytotoxicity against human Hep2 cells by neutral red method; assay type: functional, cell-based; settings: HEp-2; outline: as §2
HeLa = experiment: Cytotoxicity against human HeLa cells by neutral red method; assay type: functional, cell-based; outline: as §2
[4] = Amphibalanus amphitrite, Darwin, read-out: EC50

Compound	Ratio CC50/EC50 (Amphibalanus amphitrite [1])	EC50 (Amphibalanus amphitrite [2]; [4]) [µg/mL]	EC50 (Amphibalanus amphitrite [2])	further results
COc1c([C@@H](O)CC(C)(C)O)ccc2c1C(=O)OCc1cc(C)cc(O)c1O2	>50	20 (≈ 51.5 µM)	–	–
C/C=C/C1=CC2=CC(=O)[C@@](C)(O)[C@@H](OC(=O)c3c(C)cc(O)cc3O)[C@@H]2CO1	–	–	Not Active	–
COc1c([C@@H](O)CC(C)C)ccc2c1C(=O)OCc1cc(C)cc(O)c1O2 [PENICILLIDE]	>50	2.6 (≈ 6.98 µM)	–	IC50 (RD): 7.8 µM; IC50 [3]: 6.7 µM
COc1c([C@H](CC(C)C)OC(C)=O)ccc2c1C(=O)OCc1cc(C)cc(O)c1O2	>50	10 (≈ 24.1 µM)	–	–
CCCCCCCCn1sc(Cl)c(Cl)c1=O	20.3	1.2 (≈ 4.25 µM)	–	–
Cc1cc(O)cc(O)c1C(=O)O[C@]1(C)C(=O)C=C2C=C(/C=C/CO)OC=C2C1=O	–	–	Not Active	–
Cc1cc(O)cc(O)c1C(=O)O[C@]1(C)C(=O)C=C2C=C(/C=C/CO)OC[C@H]2[C@@H]1O	–	–	Not Active	–
Cc1cc(O)cc(O)c1C(=O)O[C@]1(C)C(=O)C2=C(C=C(/C=C/C(=O)O)OC2)C[C@H]1O	–	–	Not Active	–
C/C=C/C1=CC2=CC(=O)[C@@](C)(O)[C@@H](OC(=O)c3c(C)cc(O)cc3O)C2=CO1	–	–	Not Active	–
C/C=C/C1=CC2=CC(=O)[C@@](C)(OC(=O)c3c(C)cc(O)cc3O)C(=O)C2=CO1	–	–	Not Active	–
Cc1cc(O)cc(O)c1C(=O)O[C@H]1[C@@H]2COC(/C=C/CO)=CC2=CC(=O)[C@@]1(C)O [PINOPHILIN B]	–	–	Not Active	–
COc1c([C@@H](O)CC(C)C)ccc2c1C(=O)OCc1cc(CO)cc(O)c1O2	>50	6 (≈ 15.4 µM)	–	IC50 (HeLa): 6.1 µM
COc1cccc2c1C(=O)c1c(O)c3c(c(O)c1C2=O)C[C@@](O)(C(=O)CO)C[C@@H]3O[C@H]1C[C@H](N)[C@H](O)[C@H](C)O1 [DOXORUBICIN]	–	–	–	IC50 (RD): 2 µM; IC50 [3]: 1.5 µM
Cc1cc(O)cc(O)c1C(=O)O[C@]1(C)C(=O)C=C2C=C(/C=C/C(=O)O)OC=C2C1=O	–	–	Not Active	–
Cc1cc(O)cc(O)c1C(=O)O[C@H]1[C@@H]2COC(CC(C)O)=CC2=CC(=O)[C@@]1(C)O (some centres undefined)	–	–	Not Active	–
